From ChEMBL document CHEMBL4342502, “Synthesis and Antichlamydial Activity of Molecules Based on Dysregulators of Cylindrical Proteases” (J Med Chem, 2020)
Activity calls are given as the source filed them. The rule behind the calls is not given here.

Key:
Type in all cases: functional, organism-based
[1] = system: Candida albicans; experiment: Antifungal activity against Candida albicans ATCC 90028 assessed as fungal growth inhibition at 32 ug/ml measured after 16 hrs by broth microdilution method
[2] = system: Acinetobacter baumannii; experiment: Antibacterial activity against Acinetobacter baumannii ATCC 19606 assessed as bacterial growth inhibition at 32 ug/ml measured after 16 hrs by broth microdilution method; conditions: ATCC 19606 = CIP 70.34 = JCM 6841
[3] = system: Escherichia coli; experiment: Antibacterial activity against Escherichia coli ATCC 25922 assessed as bacterial growth inhibition at 32 ug/ml measured after 16 hrs by broth microdilution method
[4] = system: Chlamydia trachomatis; experiment: Anti-chlamydial activity against Chlamydia trachomatis Serovar LGV-L2 infected in Hep2 cells assessed as inhibition of chlamydial inclusion at 50 ug/ml treated at 8 hrs post infection and measured at 24 hrs post-infection by immunofluorescence assay
Summary of the method: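 HEp-2 cells infected with C. trachomatis serovar L2. Compounds at 50 μg/mL added 8 hpi; inclusion number and size assessed by immunofluorescence at 24 hpi against untreated cells. Cell morphology and viability checked by phase-contrast microscopy.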

[5] = system: Escherichia coli; experiment: Antibacterial activity against Escherichia coli K12 assessed as bacterial growth inhibition at 32 ug/ml measured after 16 hrs by broth microdilution method; conditions: K-12
Summary of the method: (§1)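 Broth microdilution in Mueller Hinton broth, triplicate. Direct colony suspension at 1.5 x 10^8 CFU/mL diluted to ~10^5 CFU/mL. Serial dilutions made from DMSO stocks at 1 mg/mL; vancomycin positive control, blank medium negative control. Incubated 16 h at optimum temperature. MIC is the lowest concentration without visible growth at 600 nm; mean of triplicate determinations.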

[6] = system: Klebsiella pneumoniae; experiment: Antibacterial activity against Klebsiella pneumoniae ATCC 700603 assessed as bacterial growth inhibition at 32 ug/ml measured after 16 hrs by broth microdilution method
[7] = system: Cryptococcus neoformans; experiment: Antifungal activity against Cryptococcus neoformans var. grubii H99 ATCC […] as fungal growth inhibition at 32 ug/ml measured after 16 hrs by broth microdilution method; conditions: var. grubii H99 ATCC 208821
[8] = system: Staphylococcus aureus; experiment: Antibacterial activity against Staphylococcus aureus JE2 assessed as bacterial growth inhibition at 32 ug/ml measured after 16 hrs by broth microdilution method; summary of the method: as §1
[9] = system: Pseudomonas aeruginosa; experiment: Antibacterial activity against Pseudomonas aeruginosa ATCC 27853 assessed as bacterial growth inhibition at 32 ug/ml measured after 16 hrs by broth microdilution method
[10] = system: Staphylococcus aureus; experiment: Antibacterial activity against methicillin-resistant Staphylococcus aureus ATCC 43300 assessed as bacterial growth inhibition at 32 ug/ml measured after 16 hrs by broth microdilution method
[11] = system: Staphylococcus aureus; experiment: Antibacterial activity against Staphylococcus aureus JE2 assessed as bacterial death up to 256 ug/ml measured after 16 hrs by broth microdilution method; summary of the method: as §1
[12] = system: Escherichia coli; experiment: Antibacterial activity against Escherichia coli K12 assessed as bacterial death up to 256 ug/ml measured after 16 hrs by broth microdilution method; conditions: K-12; summary of the method: as §1

With `CC(C)(C(=O)NCCOc1ccccc1Cl)S(=O)(=O)c1ccc(C(F)(F)F)cc1` the inhibition [1] was “inactive”, the inhibition [2] was “inactive” and the inhibition [3] was “inactive”. For the same compound, the inhibition [4] was “Active”, the inhibition [5] was “inactive” and the inhibition [6] was “inactive”. The inhibition [7] was “inactive”, the inhibition [8] was “inactive” and the inhibition [9] was “inactive”. The inhibition [10] was “inactive”.

In the case of `CC(C)(C(=O)NCCCc1ccccc1)S(=O)(=O)c1ccccn1`, the inhibition [1] is reported as “inactive”, the inhibition [2] is reported as “inactive” and the inhibition [3] is reported as “inactive”. The inhibition [4] was “inactive”, the inhibition [5] was “inactive” and the inhibition [6] was “inactive”. For the same compound, the inhibition [7] was “inactive”, the inhibition [8] was “inactive” and the inhibition [9] was “inactive”. The inhibition [10] was “inactive”.

In the case of `NCCCc1ccccc1`, the inhibition [1] is reported as “inactive”, the inhibition [2] is reported as “inactive” and the inhibition [3] is reported as “inactive”. For the same compound, the inhibition [5] was “inactive”, the inhibition [6] was “inactive” and the inhibition [7] was “inactive”. The inhibition [8] was “inactive”, the inhibition [9] was “inactive” and the inhibition [10] was “inactive”.

`Cc1ccccc1N1CCN(C(=O)C(C)S(=O)(=O)c2ccc(C(F)(F)F)cn2)CC1` (stereo not given) was tested, and the inhibition [1] was “inactive”, the inhibition [2] was “inactive” and the inhibition [3] was “inactive”. For the same compound, the inhibition [4] was “inactive”, the inhibition [5] was “inactive” and the inhibition [6] was “inactive”. For the same compound, the inhibition [7] was “inactive”, the inhibition [8] was “inactive” and the inhibition [9] was “inactive”. The inhibition [10] was “inactive”.

`CC(C)(C(=O)NCCOc1ccccc1)S(=O)(=O)c1ccccc1` was tested, and the inhibition [4] was “inactive”.

`Cc1ccc(C)c(N2CCN(C(=O)C(C)(C)S(=O)(=O)c3ccc(C(F)(F)F)cn3)CC2)c1` was tested, and the inhibition [1] was “inactive”, the inhibition [2] was “inactive” and the inhibition [3] was “inactive”. For the same compound, the inhibition [4] was “Active”, the inhibition [5] was “inactive” and the inhibition [6] was “inactive”. For the same compound, the inhibition [7] was “inactive”, the inhibition [8] was “inactive” and the inhibition [9] was “inactive”. For the same compound, the inhibition [10] was “inactive”.

For `NCCBr`, the inhibition [1] was “inactive”, the inhibition [2] was “inactive” and the inhibition [3] was “inactive”. The inhibition [5] was “inactive”, the Activity [11] was “inactive” and the inhibition [6] was “inactive”. The Activity [12] was “inactive”, the inhibition [7] was “inactive” and the inhibition [8] was “inactive”. The inhibition [9] was “inactive” and the inhibition [10] was “inactive”.

With `CC(C(=O)N1CCN(c2ccc(Cl)c(Cl)c2)CC1)S(=O)(=O)c1ccc(C(F)(F)F)cn1` (stereo not given) the inhibition [1] was “inactive”, the inhibition [2] was “inactive” and the inhibition [3] was “inactive”. The inhibition [4] was “inactive”, the inhibition [5] was “inactive” and the inhibition [6] was “inactive”. For the same compound, the inhibition [7] was “inactive”, the inhibition [8] was “inactive” and the inhibition [9] was “inactive”. For the same compound, the inhibition [10] was “inactive”.

With `CC(C)(C(=O)N1CCN(Cc2ccc(F)cc2)CC1)S(=O)(=O)c1ccc(C(F)(F)F)cn1` the inhibition [1] was “inactive”, the inhibition [2] was “inactive” and the inhibition [3] was “inactive”. For the same compound, the inhibition [4] was “inactive”, the inhibition [5] was “inactive” and the inhibition [6] was “inactive”. For the same compound, the inhibition [7] was “inactive”, the inhibition [8] was “inactive” and the inhibition [9] was “inactive”. For the same compound, the inhibition [10] was “inactive”.

For `CC(C)(C(=O)NCCOc1ccc(Cl)cc1)S(=O)(=O)c1ccccc1`, the inhibition [1] was “inactive”, the inhibition [2] was “inactive” and the inhibition [3] was “inactive”. The inhibition [4] was “inactive”, the inhibition [5] was “inactive” and the inhibition [6] was “inactive”. For the same compound, the inhibition [7] was “inactive”, the inhibition [8] was “inactive” and the inhibition [9] was “inactive”. For the same compound, the inhibition [10] was “inactive”.

`CC(C)(C(=O)NCCOc1ccc(Cl)cc1)S(=O)(=O)c1ccc(C(F)(F)F)cn1` was tested, and the inhibition [1] was “inactive”, the inhibition [2] was “inactive” and the inhibition [3] was “inactive”. For the same compound, the inhibition [4] was “inactive”, the inhibition [5] was “inactive” and the inhibition [6] was “inactive”. The inhibition [7] was “inactive”, the inhibition [8] was “inactive” and the inhibition [9] was “inactive”. For the same compound, the inhibition [10] was “inactive”.

`CC(C)(C(=O)NCCOc1ccccc1Cl)S(=O)(=O)c1ccc(C(F)(F)F)cn1` was tested, and the inhibition [1] was “inactive”, the inhibition [2] was “inactive” and the inhibition [3] was “inactive”. For the same compound, the inhibition [4] was “Active”, the inhibition [5] was “inactive” and the Activity [11] was “inactive”. For the same compound, the inhibition [6] was “inactive”, the Activity [12] was “inactive” and the inhibition [7] was “inactive”. For the same compound, the inhibition [8] was “inactive”, the inhibition [9] was “inactive” and the inhibition [10] was “inactive”.

With `CC(C)(C(=O)NCCSc1ccccc1Cl)S(=O)(=O)c1ccc(C(F)(F)F)cc1` the inhibition [1] was “inactive”, the inhibition [2] was “inactive” and the inhibition [3] was “inactive”. The inhibition [4] was “Active”, the inhibition [5] was “inactive” and the inhibition [6] was “inactive”. The inhibition [7] was “inactive”, the inhibition [8] was “inactive” and the inhibition [9] was “inactive”. For the same compound, the inhibition [10] was “inactive”.

`COc1cccc(N2CCN(C(=O)C(C)(C)S(=O)(=O)c3ccc(C(F)(F)F)cn3)CC2)c1` was tested, and the inhibition [1] was “inactive”, the inhibition [2] was “inactive” and the inhibition [3] was “inactive”. For the same compound, the inhibition [4] was “Active”, the inhibition [5] was “inactive” and the inhibition [6] was “inactive”. For the same compound, the inhibition [7] was “inactive”, the inhibition [8] was “inactive” and the inhibition [9] was “inactive”. For the same compound, the inhibition [10] was “inactive”.

`Cc1ccc(C)c(N2CCN(C(=O)C(C)S(=O)(=O)c3ccc(C(F)(F)F)cn3)CC2)c1` (stereo not given) was tested, and the inhibition [1] was “inactive”, the inhibition [2] was “inactive” and the inhibition [3] was “inactive”. For the same compound, the inhibition [4] was “inactive”, the inhibition [5] was “inactive” and the inhibition [6] was “inactive”. The inhibition [7] was “inactive”, the inhibition [8] was “inactive” and the inhibition [9] was “inactive”. For the same compound, the inhibition [10] was “inactive”.

For `CC(C)(C(=O)NCCCc1ccccc1)S(=O)(=O)c1ccc(Cl)cn1`, the inhibition [4] was “Active”.

With `CC(C)(C(=O)NCCOc1ccc(Cl)cc1)S(=O)(=O)c1ccc(C(F)(F)F)cc1` the inhibition [1] was “inactive”, the inhibition [2] was “inactive” and the inhibition [3] was “inactive”. For the same compound, the inhibition [4] was “inactive”, the inhibition [5] was “inactive” and the inhibition [6] was “inactive”. The inhibition [7] was “inactive”, the inhibition [8] was “inactive” and the inhibition [9] was “inactive”. For the same compound, the inhibition [10] was “inactive”.

With `CC(C(=O)NCCCc1ccccc1)S(=O)(=O)c1ccc(C(F)(F)F)cn1` (stereo not given) the inhibition [1] was “inactive”, the inhibition [2] was “inactive” and the inhibition [3] was “inactive”. The inhibition [4] was “inactive”, the inhibition [5] was “inactive” and the inhibition [6] was “inactive”. The inhibition [7] was “inactive”, the inhibition [8] was “inactive” and the inhibition [9] was “inactive”. The inhibition [10] was “inactive”.

For `CC(C)(C(=O)NCCSc1ccc(Cl)cc1)S(=O)(=O)c1ccc(C(F)(F)F)cc1`, the inhibition [1] was “inactive”, the inhibition [2] was “inactive” and the inhibition [3] was “inactive”. The inhibition [4] was “Active”, the inhibition [5] was “inactive” and the inhibition [6] was “inactive”. For the same compound, the inhibition [7] was “inactive”, the inhibition [8] was “inactive” and the inhibition [9] was “inactive”. The inhibition [10] was “inactive”.

For `CC(C)(C(=O)N1CCN(c2ccccc2)CC1)S(=O)(=O)c1ccc(C(F)(F)F)cn1`, the inhibition [1] was “inactive”, the inhibition [2] was “inactive” and the inhibition [3] was “inactive”. The inhibition [4] was “inactive”, the inhibition [5] was “inactive” and the inhibition [6] was “inactive”. For the same compound, the inhibition [7] was “inactive”, the inhibition [8] was “inactive” and the inhibition [9] was “inactive”. For the same compound, the inhibition [10] was “inactive”.

In the case of `CC(C)(C(=O)NCCSc1ccccc1)S(=O)(=O)c1ccc(C(F)(F)F)cn1`, the inhibition [4] is reported as “inactive”.

`CC(C)(C(=O)N1CCN(c2ccccn2)CC1)S(=O)(=O)c1ccc(C(F)(F)F)cn1` was tested, and the inhibition [1] was “inactive”, the inhibition [2] was “inactive” and the inhibition [3] was “inactive”. For the same compound, the inhibition [4] was “inactive”, the inhibition [5] was “inactive” and the inhibition [6] was “inactive”. For the same compound, the inhibition [7] was “inactive”, the inhibition [8] was “inactive” and the inhibition [9] was “inactive”. For the same compound, the inhibition [10] was “inactive”.
